From ChEMBL document CHEMBL2321845, “Discovery of 4-Aryl-2-benzoyl-imidazoles as tubulin polymerization inhibitor with potent antiproliferative properties” (J Med Chem, 2013) come the findings set out here.

The subject of assay [1] is MDA-MB-435. Kind of assay: Cytotoxicity against human MDA-MB-435 cells assessed as growth inhibition after 48 hrs by SRB assay. The class given is functional, cell-based. The settings on record: MDA-MB-435, 48 h.
Assay [2] concerns PC-3. Kind of assay: Cytotoxicity against human PC3 cells assessed as growth inhibition after 96 hrs by SRB assay. The settings on record: PC-3, 96 h. It counts as functional, cell-based. The method, boiled down: (§1)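 Plated at 1000–5000 cells/well depending on growth rate and treated with graded compound concentrations for 96 h, three to five replicates. Cell number was measured by SRB: 10% TCA fixation, 0.4% SRB staining, absorbance at 540 nm. IC50 relative to untreated control came from a nonlinear regression fit.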
(In SRB staining, fixed cells bind dye roughly in proportion to their protein.)

Assay [3] can be described thus: Cytotoxicity against human MDA-MB-435/LCC6MDR1 cells assessed as growth inhibition after 48 hrs by SRB assay. The class given is functional, cell-based, MDA-MB-435/LCC6 MDR1.
The test system of assay [4] is A-375. Kind of assay: Cytotoxicity against human A375 cells assessed as growth inhibition after 48 hrs by SRB assay. It counts as functional, cell-based. The settings on record: A-375, 48 h. The method, boiled down: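 Melanoma cells from ATCC, grown in DMEM with 10% FBS at 37°C under 5% CO2. Seeded at 1000–5000 cells/well according to growth rate and exposed to a range of compound concentrations for 48 h, in three to five replicates. Cells were fixed with 10% TCA, stained with 0.4% SRB and read at 540 nm.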

In assay [5] the test system is DU-145. Kind of assay: Cytotoxicity against human DU145 cells assessed as growth inhibition after 96 hrs by SRB assay. It counts as functional, cell-based.
Assay [6] has as its system PPC-1. Kind of assay: Cytotoxicity against human PPC1 cells assessed as growth inhibition after 96 hrs by SRB assay. It counts as functional, cell-based. To be noted: PPC-1, 96 h. In a few lines: as §1
Assay [7] can be described thus: Cytotoxicity against human WM164 cells assessed as growth inhibition after 48 hrs by SRB assay. It counts as functional, cell-based. The settings on record: WM164, 48 h. The method, boiled down: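 Melanoma cells from ATCC, grown in DMEM with 10% FBS at 37°C under 5% CO2. Seeded at 1000–5000 cells/well according to growth rate and exposed to a range of compound concentrations for 48 h, in three to five replicates. Cells were fixed with 10% TCA, stained with 0.4% SRB and read at 540 nm. IC50 (50% growth inhibition versus untreated control) was taken from nonlinear regression of % survival against concentration.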

Assay [8] relates to LNCaP. Kind of assay: Cytotoxicity against human LNCAP cells assessed as growth inhibition after 96 hrs by SRB assay. It counts as functional, cell-based. In a few lines: as §1
The mark [9] stands for this setting: Homo sapiens, MDA-MB-435/LCC6 MDR1, 48 h.

Bounds are passed on as bounds.

A word on the IC50: it is the point on the concentration scale where inhibition reaches its midpoint. As to `COc1cc(C(=O)c2nc(-c3ccccc3)cn2Cc2ccccc2)cc(OC)c1OC`, the IC50 stood at 0.094 µM in assay [1]; 0.072 µM in assay [2]; 0.156 µM in assay [3] (setting [9]); 0.104 µM in assay [4]; 0.16 µM in assay [5] (Homo sapiens, DU-145, 96 h); 0.077 µM in assay [6]. In addition, the IC50 in assay [7] is 0.034 µM; in assay [8], 0.066 µM.
In the case of `O=C(c1ccc(C(F)(F)F)cc1)c1nc(-c2ccc(C(F)(F)F)cc2)c[nH]1`, the IC50 in assay [1] is greater than 50 µM; in assay [2] it was greater than 50 µM; in assay [3] (setting [9]) it was 26.5 µM; in assay [4] it was greater than 50 µM; in assay [5] (Homo sapiens, DU-145, 96 h), greater than 50 µM; in assay [6], greater than 50 µM. The IC50 in assay [7] and in assay [8] was greater than 50 µM in each case.
Regarding `COc1cc(C(=O)c2nc(-c3ccccc3)cn2-c2cccs2)cc(OC)c1OC`, the IC50 amounted to 0.025 µM in assay [1], 0.027 µM in assay [3] (setting [9]), 0.02 µM in assay [4] and 0.008 µM in assay [7].
For the molecule `COc1cc(C(=O)c2nc(-c3ccc(O)cc3)c[nH]2)cc(OC)c1OC`, the IC50 stood at 0.669 µM in assay [1]; 0.155 µM in assay [2]; 0.455 µM in assay [3] (setting [9]); 0.487 µM in assay [4]; 0.518 µM in assay [5] (Homo sapiens, DU-145, 96 h); 0.122 µM in assay [6]. Also, the IC50 worked out at 0.549 µM in assay [7] and 0.219 µM in assay [8].
Take `COc1cc(C(=O)c2nc(-c3ccc(Cl)cc3)c[nH]2)cc(OC)c1OC`: the IC50 in assay [1] came to 0.106 µM; in assay [2], 0.064 µM; in assay [3] (setting [9]), 0.075 µM; in assay [4], 0.051 µM; in assay [5] (Homo sapiens, DU-145, 96 h), 0.125 µM; in assay [6] it was 0.051 µM. In addition, the IC50 in assay [7] worked out at 0.063 µM; in assay [8], 0.022 µM.
As for `COc1ccc(C(=O)c2nc(-c3ccc(OC)cc3)c[nH]2)cc1`, the IC50 in assay [1] is greater than 50 µM; in assay [2], 23.4 µM; in assay [3] (setting [9]), greater than 50 µM; in assay [4] it was greater than 50 µM; in assay [5] (Homo sapiens, DU-145, 96 h), 9.84 µM; in assay [6], 38.1 µM. Also, the IC50 is greater than 50 µM in assay [7] and 6.42 µM in assay [8].
As for `COc1cc(-c2c[nH]c(C(=O)c3ccccc3)n2)cc(OC)c1OC`, the IC50 in assay [1] was 4.61 µM; in assay [2] it was 0.632 µM; in assay [3] (setting [9]) it was 5.77 µM; in assay [4], 1.02 µM; in assay [5] (Homo sapiens, DU-145, 96 h), 1.3 µM; in assay [6] it was 0.408 µM. The values for the IC50 in assay [7] and in assay [8] were 1.27 µM and 0.195 µM, respectively.
On to `COc1cc(-c2c[nH]c(C(=O)c3ccc(N(C)C)cc3)n2)cc(OC)c1OC`, for which the IC50 was found to be 29.2 µM in assay [1], 40.6 µM in assay [3] (setting [9]), 47.9 µM in assay [4] and 46.1 µM in assay [7].
Take `O=C(c1ccc(Cl)cc1)c1nc(-c2ccc(Cl)cc2)c[nH]1`: the IC50 is greater than 50 µM in assay [1]; greater than 50 µM in assay [2]; greater than 50 µM in assay [3] (setting [9]); 35.7 µM in assay [4]; greater than 50 µM in assay [5] (Homo sapiens, DU-145, 96 h); greater than 50 µM in assay [6]. In addition, the IC50 in assay [7] and in assay [8] was greater than 50 µM throughout.
Regarding `COc1cc(Cc2nc(-c3ccccc3)c[nH]2)cc(OC)c1OC`, the IC50 in assay [4] was 10.2 µM.
As for `COc1cc(C(=O)c2c[nH]c(-c3ccc(C)cc3)n2)cc(OC)c1OC`, the IC50 in assay [3] (mda-mb-435/lcc6 mdr1) and in assay [5] (du-145) was 0.011 µM each time.
Take `COc1cc(C(=O)c2nc(-c3ccc(F)cc3)c[nH]2)cc(OC)c1OC`: the IC50 in assay [1] came out at 0.32 µM; in assay [2], 0.196 µM; in assay [3] (setting [9]), 0.263 µM; in assay [4], 0.197 µM; in assay [5] (Homo sapiens, DU-145, 96 h) it was 0.353 µM; in assay [6] it was 0.134 µM. The IC50 stood at 0.298 µM in assay [7] and 0.114 µM in assay [8].
Regarding `COc1cc(-c2c[nH]c(C(=O)c3ccc(Br)cc3)n2)cc(OC)c1OC`, the IC50 in assay [1] stood at 0.186 µM; in assay [2], 0.371 µM; in assay [3] (setting [9]) it was 0.161 µM; in assay [4], 0.136 µM; in assay [5] (Homo sapiens, DU-145, 96 h) it was 0.429 µM; in assay [6] it was 0.106 µM. The IC50 in assay [7] came to 0.177 µM; in assay [8] it was 0.131 µM.
On to `COc1cc(C(=O)c2c[nH]c(-c3ccc(C(C)(C)C)cc3)n2)cc(OC)c1OC`, for which the IC50 was 3.69 µM in assay [1]; 0.436 µM in assay [2]; 3.07 µM in assay [3] (setting [9]); 1.7 µM in assay [5] (Homo sapiens, DU-145, 96 h); 0.294 µM in assay [6]; 0.423 µM in assay [8].
Consider `COc1cc(C(=O)c2nc(-c3cc(OC)c(OC)c(OC)c3)c[nH]2)cc(OC)c1OC`, for which the IC50 in assay [1] was greater than 50 µM; in assay [2] it was greater than 50 µM; in assay [3] (setting [9]), greater than 50 µM; in assay [4] it was greater than 50 µM; in assay [5] (Homo sapiens, DU-145, 96 h) it was greater than 50 µM; in assay [6], greater than 50 µM. The IC50 in assay [7] and in assay [8] was greater than 50 µM in each case.
Take `CCc1[nH]c(C(=O)c2cc(OC)c(OC)c(OC)c2)nc1-c1ccccc1`: the IC50 was 8.79 µM in assay [1]; 3.65 µM in assay [2]; 5.11 µM in assay [3] (setting [9]); 2.15 µM in assay [4]; 5.08 µM in assay [5] (Homo sapiens, DU-145, 96 h); 2.08 µM in assay [6]. In addition, the IC50 in assay [7] was found to be 5.51 µM; in assay [8] it was 2.03 µM.
On to `O=C(c1ccc(O)cc1)c1nc(-c2ccc(O)cc2)c[nH]1`, for which the IC50 in assay [1] stood at 48 µM; in assay [3] (setting [9]), 21.4 µM; in assay [4] it was 38.8 µM; in assay [7] it was 48.2 µM.
Regarding `CCc1[nH]c(Cc2cc(OC)c(OC)c(OC)c2)nc1-c1ccccc1`, the IC50 in assay [1] and in assay [3] (setting [9]) was greater than 50 µM in each case.
For the molecule `COc1cc(-c2c[nH]c(C(=O)c3ccc(O)cc3)n2)cc(OC)c1OC`, the IC50 in assay [1], in assay [3] (setting [9]), in assay [4] and in assay [7] was greater than 50 µM throughout.
For the molecule `COc1cc(Cc2nc(-c3ccccc3)c(-c3ccccc3)[nH]2)cc(OC)c1OC`, the IC50 in assay [1] and in assay [3] (setting [9]) was greater than 50 µM each time.
Consider `COc1cc(Cc2nc(-c3ccccc3)c(C)[nH]2)cc(OC)c1OC`, for which the IC50 in assay [4] is greater than 50 µM.
As to `CN(C)c1ccc(C(=O)c2nc(-c3ccc(N(C)C)cc3)c[nH]2)cc1`, the IC50 in assay [1], in assay [3] (setting [9]), in assay [4] and in assay [7] was greater than 50 µM each time.
`COc1cc(C(=O)c2c[nH]c(-c3ccc(C(C)C)cc3)n2)cc(OC)c1OC`: the IC50 in assay [1] worked out at 0.312 µM; in assay [2], 0.136 µM; in assay [3] (setting [9]), 0.25 µM; in assay [5] (Homo sapiens, DU-145, 96 h), 0.482 µM; in assay [6], 0.173 µM; in assay [8] it was 0.171 µM.
With `COc1cc(C(=O)c2nc(-c3ccc(C)cc3)c[nH]2)cc(OC)c1OC`, the IC50 was found to be 0.027 µM in assay [1]; 0.021 µM in assay [3] (setting [9]); 0.013 µM in assay [4]; 0.014 µM in assay [7]; 0.013 µM in assay [8].
As for `COc1ccc(-c2c[nH]c(C(=O)c3cc(OC)c(OC)c(OC)c3)n2)cc1`, the IC50 in assay [1] turned out to be 0.055 µM; in assay [2], 0.061 µM; in assay [3] (setting [9]), 0.059 µM; in assay [4] it was 0.033 µM; in assay [5] (Homo sapiens, DU-145, 96 h), 0.21 µM; in assay [6], 0.054 µM. The IC50 in assay [7] came to 0.041 µM.
For the molecule `CCCc1[nH]c(Cc2cc(OC)c(OC)c(OC)c2)nc1-c1ccccc1`, the IC50 in assay [1] was determined as 10.9 µM; in assay [3] (setting [9]), 15.9 µM.
